Source: PubChem BioAssay (several laboratories)
Hits are enriched below; roughly 2.1% of the tested compounds scored in any of these assays.
EBI2 block: EBI2 receptor antagonists, beta-arrestin recruitment, primary screen, cell-based, luminescence, 7a,25-OHC stimulation, uHTS | G-protein coupled receptor 183 (Homo sapiens), P32249 | 7a,25-OHC stimulated | inhibition, % at 5 µM | 0.81% of 360,000 active | AID 651636, 2012; in the data active = inhibition above about 38%;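 also: enzyme fragment complementation signal reports receptor beta-arrestin coupling in cells; 0% = agonist plus DMSO wells and 100% = wells without agonist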
Target sequence (P32249 whole entry, looked up, the tested form may be a part): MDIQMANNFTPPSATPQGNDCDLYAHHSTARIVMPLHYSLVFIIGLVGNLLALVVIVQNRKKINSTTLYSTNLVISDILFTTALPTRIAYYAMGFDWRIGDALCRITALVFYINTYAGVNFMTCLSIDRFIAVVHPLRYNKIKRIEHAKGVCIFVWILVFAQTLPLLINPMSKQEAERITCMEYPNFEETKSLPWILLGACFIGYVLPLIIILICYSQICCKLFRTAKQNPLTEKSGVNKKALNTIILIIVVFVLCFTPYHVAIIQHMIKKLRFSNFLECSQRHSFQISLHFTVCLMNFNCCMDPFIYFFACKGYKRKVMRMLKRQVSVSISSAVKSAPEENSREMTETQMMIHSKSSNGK
APJ ag: agonists of human apelin receptor APJ, primary screen, CHO-K1 cells, PathHunter beta-arrestin, luminescence. AID 2520, 2010. 0% DMSO wells, 100% apelin. 0.11% of 330,000 active. activation, % at 20 µM;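 active = activation more than six SD over the plate average, tested at 20 µM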;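 also: 0% = DMSO alone and 100% = apelin-13 at 10 nM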
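Test system – PathHunter CHO-K1 APJ (AGTRL-1) beta-arrestin reporter cells · Input – 1000 cells/well · Compound – single test compound dose, 20 µM final, 1% DMSO · Times – compound stimulation 90 min at 25 °C, detection 60 min · Technique – beta-gal luminescence · Read-out basis – APJ–arrestin association signal · Control set – negative DMSO alone, positive Apelin-13 at 10 nM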
APJ antagonist: antagonists of human apelin receptor APJ, primary screen, CHO-K1 cells, beta-arrestin complementation, luminescence. 0.32% of 330,000 active. inhibition, % at 20 µM;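 active = inhibition above about 40% at 20 µM, limit read from the data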;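 also: cells challenged with 10 nM apelin-13 agonist together with compound; plate controls were apelin-13 plus DMSO wells for no effect and DMSO wells lacking apelin-13 for full effect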
CCR6 antagonist: CCR6 receptor antagonists, primary screen, cell-based, CHO-K1, luminescence, beta-arrestin, uHTS | inhibition, % at 20 µM | AID 493098, 2011 | CHO-K1 CCR6 PathHunter beta-arrestin, CCL20-stimulated | C-C chemokine receptor type 6 (Homo sapiens), P51684 | 0.49% of 340,000 active;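 active = compounds whose inhibition of the agonist-driven luminescence signal at 20 µM reaches about 50%, limit read from the data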;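 also: cells stimulated with CCL20 at 14 nM final; plate controls were DMSO with CCL20 for no effect and DMSO without agonist for full effect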
CXCR6 block: CXCR6 receptor inhibitors, primary screen, cell-based, beta-arrestin, luminescence, CHO-K1 PathHunter, 1536-well. inhibition, % at 20 µM. C-X-C chemokine receptor type 6 (Homo sapiens), O00574. 0.36% of 360,000 active; in the data active = inhibition above about 34%, passing the limit was not always enough;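 also: antagonist mode with CXCL16 agonist at 10 nM final; 0% = 10 nM CXCL16 with DMSO and 100% = unstimulated wells without agonist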
HTR2A ag: mouse Htr2a agonists via beta-arrestin recruitment, primary screen, cell-based, luminescence | 5-hydroxytryptamine receptor 2A (Mus musculus), P35363 | CHO-K1 mHTR2A beta-arrestin complementation; percent of 30 µM serotonin response | activation, % at 7.6 µM | 0.66% of 360,000 active | AID 624169, 2012;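 active = activation above a run cutoff, the mean activation of all tested compounds plus 3 SD, cut at about 14% in these data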;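 also: 0% = plate median of compound wells and 100% = 30 µM serotonin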
APJ antag confirm: APJ antagonists blocking beta-arrestin recruitment, confirmation, cell-based, luminescence, single concentration, uHTS hits. inhibition, % at 20 µM. antagonist mode. 66% of 950 active. shares compounds with APJ antagonist. AID 2766, 2010; in the data active = inhibition above about 50%
An asterisk follows results filed as active; x = no result shown.

SMILES	EBI2 block	APJ ag	APJ antagonist	CCR6 antagonist	CXCR6 block	HTR2A ag	APJ antag confirm
O=C(COc1ccccc1[N+](=O)[O-])Nc1ccc(CN2CCOCC2)cc1	-4	-2	15	-4	-1	1	x
COc1ccccc1N1CCN(C(=O)c2c(C)cc(=O)oc2C)CC1	1	-2	57*	16	-2	0	19
Cc1ccc(NC(=O)CCNS(=O)(=O)c2ccc3c(c2)CCC(=O)N3)c(Br)c1	0	-2	41*	4	-1	-4	-8
O=C(c1ccc(-n2cncn2)c([N+](=O)[O-])c1)N1CCN(S(=O)(=O)c2ccccc2Br)CC1	14	5	-20	-4	-14	-3	x
CN(C)CCN(Cc1ccco1)C(=O)c1cc2c(Cl)nc3ccccc3c2s1	4	-3	41*	31	3	5	69*
Cc1nn(C)c(Cl)c1CN1CCN(CCC(C)C)C(CCO)C1 (stereo not given)	6	-5	-6	2	4	-1	x
COc1cc(/C=C(\C#N)C(=O)c2c[nH]c3ccccc23)cc(OC)c1O	10	-5	40*	58*	46*	-4	79*
CCOc1ccc(C=NNc2ccc(S(=O)(=O)Nc3ccccc3C(=O)O)cc2[N+](=O)[O-])cc1	8	-9	25	x	24	4	x
CCC[N+](CC#Cc1ccccc1)(CCC)CC(=O)OC	-3	-2	6	-9	-11	8	x
Oc1ccc(N=Nc2n[nH]c(-c3ccccc3)n2)cc1	8	-2	37	37	17	0	x
O=C(CN1C(=O)C2C3CC(C(Br)C3Br)C2C1=O)OCC(=O)c1cccc([N+](=O)[O-])c1 (stereo not given)	5	-7	44*	42	26	-1	59*
Cc1sc2ncnc(SCC(=O)NCC(C)C)c2c1C	-1	7	7	2	-1	-2	x
Cc1ccc(OCc2nc3c4c(ncn3n2)-c2ccccc2CC42CCCC2)cc1	25	-3	18	14	6	-1	x
CC1=NN(C(N)=S)C(=O)C1N=Nc1ccc([N+](=O)[O-])cc1 (stereo not given)	7	-10	50*	75*	46*	2	81*
O=C(CCCC(=O)Nc1cccc(Br)c1)N/N=C/c1cc([N+](=O)[O-])ccc1O	14	-20	49*	43	38	-16	71*
COc1ccc(OC)c(NC(=O)C2CC(=O)N(c3ccccc3)C2)c1 (stereo not given)	-8	-3	-5	0	-5	5	x
CCOC(=O)Cn1c(=NC(=O)C2COc3ccccc3O2)sc2cc(S(N)(=O)=O)ccc21 (stereo not given)	0	1	5	8	10	-1	x
CC(C)[C@H](NC(=O)c1ccccc1F)C(=O)Nc1nc2c(s1)CCCC2	0	-3	-22	12	2	3	x
CC(C)(C)c1cnnn1-c1ccc(C=O)cc1	-7	-1	7	-12	-8	1	x
O=C(Nc1nc(-c2ccccn2)cs1)c1cc(Cl)ccc1[N+](=O)[O-]	40*	-8	72*	77*	59*	-7	97*
Cc1cc(C=C2C(=O)c3ccccc3C2=O)c(C)n1-c1ccc(Cl)cc1	19	x	x	1	14	1	x
COc1ccc(S(=O)(=O)N2CCOCC2)cc1NC(=O)CN1C(=O)CN(C)C1=O	-17	-1	7	2	-8	5	x
c1ccc(-c2nc(-c3ccco3)cs2)nc1	-4	-11	53*	16	11	3	27
O=C1Nc2ccccc2C1=Nc1ccc(F)cc1	10	-14	49*	68*	34	-6	119*
Cc1ccc(OCCCC(=O)NC(C)c2ccccc2)cc1 (stereo not given)	15	-1	12	-8	-4	-2	x
SMILES	EBI2 block	APJ ag	APJ antagonist	CCR6 antagonist	CXCR6 block	HTR2A ag	APJ antag confirm
Cc1cc(C)nc(Nc2nc(-c3ccccc3)cs2)n1	10	-1	-19	7	-4	-2	x
COc1ccc(CCNC(=O)CCc2ccc(OC)cc2)cc1	6	-5	9	0	1	-1	x
COc1cc2c(=O)n(Cc3ccccc3)c(=O)n(CC(=O)NCC3CCCO3)c2cc1OC (stereo not given)	3	-1	40*	3	-4	4	7
CC(=O)Nc1cc(C(=O)OCC(=O)c2ccc(Cl)cc2Cl)ccc1C	1	-7	52*	12	6	-3	25
Cc1ccc(SCCOCCN2CC(C)OC(C)C2)cc1 (stereo not given)	6	-1	4	0	3	-4	x
CCOc1cc(/C=N/NC(=O)c2ccc(NC(=O)C3CC3)cc2)ccc1O	4	-4	-14	0	-15	-2	x
CCN(CC)c1ccc(/C=C2\SC(=O)N(C(C)C)C2=O)o1	56*	5	53*	47	27	3	-1
Cc1cccc(C2CC3(CC(C)(C)NC(=S)N3)Oc3cc(O)ccc32)c1 (stereo not given)	0	-1	10	18	14	1	x
CC(C)(C)c1cc(CCC(=O)NNC(=S)NC(=O)c2ccccc2)cc(C(C)(C)C)c1O	34	-9	51*	58*	58*	1	135*
CC(C)C(=O)Nc1cccc(C(=O)OCC(=O)c2ccc(Cl)cc2Cl)c1	21	-5	49*	36	2	-3	50*
CCN(CC)CCNC(=O)c1ccc(N)cc1	-2	-4	5	5	0	0	x
COc1ccc(C(=O)NC2CCN(CC(=O)NCc3ccccc3)CC2)cc1	3	-1	20	-9	-22	0	x
CCc1ccc2c(c1)C1(NN=C(c3cccc4ccccc34)S1)C(=O)N2 (stereo not given)	21	-8	42*	x	26	-3	39
O=C(O)c1ccc(COc2ccc3c4c(c(=O)oc3c2)CCC4)o1	-2	-9	3	10	-5	-2	x
CC(C)C(NC(=O)C1CCCCC1)C(=O)NCCc1ccccc1 (stereo not given)	9	-6	41*	31	28	2	43
CCN(CC)S(=O)(=O)c1ccc2oc(SCC(=O)Nc3cc(C)on3)nc2c1	6	-10	43*	x	12	-15	53*
